Test results from ChEMBL document CHEMBL4732158, “Bicyclic Ligand-Biased Agonists of S1P: Exploring Side Chain Modifications to Modulate the PK, PD, and Safety Profiles” (J Med Chem, 2021).
Active and inactive are the calls of the source. The rule behind the calls is not given here.

What was measured:
[1] = Cardiotoxicity in human iPSC derived cardiomyocytes assessed as change in heart rate at 1 nM measured over 2 hrs by multi-electrode array relative to control; type: toxicity, cell-based; settings: stem cell-derived cardiomyocyte, 0.001 µM
Outline: (§1)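 Phosphate metabolite of each compound prepared and tested on cultured human induced pluripotent stem cell-derived cardiomyocytes at 1 and 10 nM; beat rate change averaged over three or more replicates per concentration unless noted (some n = 2).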

[2] = Drug concentration in Lewis rat blood assessed as concentration of parent compound at 2 mg/kg, po measured at 24 hrs by LC-MS/MS analysis; type: ADME, organism-based; settings: in vivo, read-out: Ct
Outline: (§2)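 Lewis rats (n = 2−4) dosed orally at 0.5, 1, 2 or 5 mg/kg; blood parent and phosphate metabolite concentrations and lymphocyte counts taken 4 and 24 h post-dose; phosphate-to-parent ratio from 24 h levels; significance versus vehicle by ANOVA with Dunnett's test.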

[3] = Pulmonary toxicity in Lewis rat assessed as fold elevation of BAL protein content at 2 mg/kg, po by chemistry analyzer based analysis relative to control; type: organism-based; settings: in vivo
Outline: (§3)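 Lewis rats dosed orally; bronchoalveolar lavage protein measured at study end, expressed as fold over vehicle control.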

[4] = Reduction in circulating lymphocytes count in Lewis rat at 2 mg/kg, po measured at 24 hrs by hematology analyzer based analysis; type: Functional, organism-based; design: scale not given: the % may be the effect or the level left; settings: in vivo
Outline: (§4)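 Lewis rats (n = 2−4) dosed orally; whole-blood lymphocyte counts taken 4 h and 24 h after dosing and reduction expressed versus vehicle-treated rats. Significance by ANOVA with Dunnett's test (p < 0.05 vs vehicle). Blood levels of parent and phosphate metabolite measured at the same time points in this PK/PD screen.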

[5] = Cardiotoxicity in human iPSC derived cardiomyocytes assessed as change in heart rate at 10 nM measured over 2 hrs by multi-electrode array relative to control; type: toxicity, cell-based; settings: stem cell-derived cardiomyocyte, 0.01 µM; outline: as §1
Rattus norvegicus [6] = assay: Reduction in circulating lymphocytes count in Lewis rat at 2 mg/kg, po measured at 4 hrs by hematology analyzer based analysis; type: functional; design: scale not given: the % may be the effect or the level left; outline: as §4
[7] = Ratio of drug metabolism in Lewis rat blood assessed as phosphate ester metabolite to parent drug at 2 mg/kg, po measured at 24 hrs by LC-MS/MS analysis; type: ADME, organism-based; settings: in vivo; outline: as §2
[8] = Half life in Lewis rat at 2 mg/kg, po measured at 4 to 72 hrs; type: ADME, organism-based; settings: Lewis, in vivo, time 4-72 hrs
Outline: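 Half-life estimated from oral-dosing blood PK profiles in Lewis rats sampled at four time points: 4, 24, 48 and 72 h.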

[9] = Drug concentration in Lewis rat blood assessed as concentration of parent compound at 2 mg/kg, po measured at 4 hrs by LC-MS/MS analysis; type: ADME, organism-based; settings: Lewis, blood, read-out: Ct; outline: as §2
[10] = Pulmonary toxicity in Lewis rat assessed as fold elevation of BAL protein content at 15 mg/kg, po by chemistry analyzer based analysis relative to control; type: organism-based; settings: in vivo; outline: as §3
[11] = Antimigratory activity against human T cells assessed as inhibition of S1P-induced T cell migration preincubated for 10 mins followed by addition of S1P measured after 120 mins by calcein-AM dye based fluorescence analysis; type: functional
[12] = Pulmonary toxicity in Lewis rat assessed as fold elevation of BAL protein content at 10 mg/kg, po by chemistry analyzer based analysis relative to control; type: organism-based; settings: in vivo, 2 mg/kg, in the assay text read “2 mg/kg” for “10 mg/kg”; outline: as §3
[13] = Reduction in circulating lymphocytes count in Lewis rat at 0.5 mg/kg, po measured at 24 hrs by hematology analyzer based analysis; type: ADME, organism-based; design: scale not given: the % may be the effect or the level left; settings: in vivo; outline: as §2
[14] = Drug metabolism in Lewis rat blood assessed as parent compound concentration at 0.5 mg/kg, po measured at 4 hrs by LC-MS/MS analysis; type: ADME, organism-based; outline: as §2
[15] = Drug metabolism in Lewis rat blood assessed as parent compound concentration at 0.5 mg/kg, po measured at 24 hrs by LC-MS/MS analysis; type: ADME, organism-based; settings: Lewis, blood, read-out: Ct; outline: as §2
[16] = Reduction in circulating lymphocytes count in Lewis rat at 0.5 mg/kg, po measured at 4 hrs by hematology analyzer based analysis; type: ADME, organism-based; design: scale not given: the % may be the effect or the level left; settings: in vivo; outline: as §2
Rattus norvegicus [17] = assay: Antiinflammatory activity in complete freund's adjuvant-induced Lewis rat model of arthritis assessed as reduction in paw edema at 0.3 mg/kg, po administered via gavage once daily and measured at day 13 to 20 by plethysmometric method; type: functional, organism-based; settings: time 13-20 day
Rattus norvegicus [18] = assay: Antiinflammatory activity in complete freund's adjuvant-induced Lewis rat model of arthritis assessed as increase in paw volume at 1 mg/kg, po administered via gavage once daily by plethysmometric method; type: functional, organism-based
Rattus norvegicus [19] = assay: Antiinflammatory activity in complete freund's adjuvant-induced Lewis rat model of arthritis assessed as reduction in paw edema administered via oral gavage once daily by plethysmometric method; type: functional, organism-based
[20] = Drug concentration in Lewis rat blood assessed as concentration of parent compound at 5 mg/kg, po measured at 24 hrs by LC-MS/MS analysis; type: ADME, organism-based; settings: Lewis, blood, read-out: Ct; outline: as §2
[21] = Reduction in circulating lymphocytes count in Lewis rat at 5 mg/kg, po measured at 24 hrs by hematology analyzer based analysis; type: ADME, organism-based; design: scale not given: the % may be the effect or the level left; settings: in vivo; outline: as §4
[22] = Drug concentration in Lewis rat blood assessed as concentration of parent compound at 5 mg/kg, po measured at 4 hrs by LC-MS/MS analysis; type: ADME, organism-based; settings: read-out: Ct; outline: as §2
[23] = Pulmonary toxicity in Lewis rat assessed as fold elevation of BAL protein content at 5 mg/kg, po by chemistry analyzer based analysis relative to control; type: organism-based; settings: in vivo; outline: as §3
Rattus norvegicus [24] = assay: Reduction in circulating lymphocytes count in Lewis rat at 5 mg/kg, po measured at 4 hrs by hematology analyzer based analysis; type: functional; design: scale not given: the % may be the effect or the level left; outline: as §4

Row | concentration [2] | Activity [4] | Ratio [7] | half-life [8] | concentration at 4 h [9] | Structure (SMILES) | Activity [1] | Activity [5] | Activity (Rattus norvegicus [6]; 2 mg/kg, 4 h) | further results
1 | 69 nM | 84% | 3.9 | 31 h | 265 nM | COCCCCCCC1CCc2cc([C@H]3CC[C@](N)(CO)C3)ccc2C1 (stereo in doubt; 25a) | -16% | -32% | 70% | fold change (FC) [3]: 1.7
2 | 33 nM | 74% | 2.8 | 13 h | 141 nM | COCCCC1CCc2cc([C@H]3CC[C@](N)(CO)C3)ccc2C1 (stereo in doubt; 22a) |  |  | 76% | fold change (FC) [10]: 3
3 |  |  |  |  |  | CCCCCC[C@@H]1CCc2cc([C@H]3CC[C@](N)(COP(=O)(O)O)C3)ccc2C1 |  |  |  | IC50 [11]: 2.5 nM
4 | 51 nM | 81% | 8.2 | 15 h | 129 nM | COCCCCCC1CCc2cc([C@H]3CC[C@](N)(CO)C3)ccc2C1 (single isomer, unassigned; 23) | -20% | -40% |  | fold change (FC) [3]: 1.9; Activity (Rattus norvegicus [6]): 78%
5 | 110 nM | 87% | 1.4 |  | 300 nM | COCCCCC1CCc2cc([C@H]3CC[C@](N)(CO)C3)ccc2C1 (stereo in doubt; 13a) |  |  | 78% | fold change (FC) [12]: 1.7
6 |  |  |  |  |  | CCCCCSC[C@@H]1CCc2cc([C@H]3CC[C@](N)(CO)C3)ccc2C1 |  |  |  | Activity [13]: 63%; Ct ([14]; in vivo, 0.5 mg/kg, 4 h, BLD = below limit of detection): Bld; concentration at 24 h [15]: < 31 nM; Activity [16]: 0%
7 |  |  |  |  |  | COCCCCCC1CCc2cc([C@H]3CC[C@](N)(CO)C3)ccc2C1 (single isomer, unassigned; 24) |  |  |  | Activity (Rattus norvegicus [17]): inactive; Activity (Rattus norvegicus [18]): inactive; Activity (Rattus norvegicus [19]): Dose-dependent effect
8 |  |  |  |  |  | CCCOCCOC[C@@H]1CCc2cc([C@H]3CC[C@](N)(CO)C3)ccc2C1 |  |  |  | concentration at 24 h [20]: 28 nM; Activity [21]: 70%; concentration at 4 h [22]: 360 nM; fold change (FC) [23]: 1.4; Activity (Rattus norvegicus [24]): 72%
9 |  |  |  |  |  | CCCSCCC1CCc2cc([C@H]3CC[C@](N)(CO)C3)ccc2C1 (single isomer, unassigned) | -26% | -61% |  | Activity [13]: 60%; concentration at 4 h ([14]; Lewis, blood, read-out: Ct): 43 nM; concentration at 24 h [15]: 20 nM; Activity [16]: 0%
